Data taken from ChEMBL document CHEMBL1125251, “4'-Hydroxy-3-methoxyflavones with potent antipicornavirus activity” (J Med Chem, 1991).
Converted amounts (≈) assume the structure as drawn. The source made the active and inactive calls. The rule behind the calls is not given here.

Tests used:
[1] = Cytotoxic dose at which 50% growth of normal cells is inhibited; assay type: cell-based; settings: chlorocebus sabaeus, Vero cells; read-out: CyD50
Outline: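 Cell-growth cytotoxicity in Vero cells or human skin fibroblasts. Serial 2-fold dilutions in M-199 with 6% newborn calf serum were added in quadruplicate to 10⁶ cells and held 6 days at 37 °C. Cells were trypsinized, counted and reseeded with compound, repeated five times. Generation time was calculated per concentration. CyD50 = lowest concentration at least doubling generation time versus untreated cells.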

[2] = test system: Human rhinovirus sp.; assay: Minimum drug concentration at which 99% of the rhino virus is inhibited; NA= not active; assay type: functional, organism-based
Outline: (§1)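 End-point titration with rhinovirus type 15 on human skin fibroblast monolayers. Cells were infected with serial 10-fold virus dilutions and allowed 1 h adsorption at 37 °C. Serial 2-fold compound dilutions were then added and plates incubated at 33 °C. CPE was read daily by light microscopy for at least 1 week, titres as TCD50/mL. ED99 = minimum concentration inhibiting 99% of virus.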

[3] = test system: Human rhinovirus sp.; assay: Cytotoxic dose at which 50% growth of normal cells is inhibited against rhino virus infection.; assay type: functional
Outline: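 Human skin fibroblasts, 10⁶ cells per flask, given serial 2-fold dilutions in quadruplicate in M-199 with 6% newborn calf serum and held 6 days at 37 °C. Cells were trypsinized, counted in a chamber and reseeded with compound over five repeat cycles. CyD50 = lowest concentration at least doubling cell generation time relative to untreated control.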

[4] = organism: Rattus norvegicus; assay: Mutagenicity evaluated by calculating number of revertants using Salmonella Typhimurium strain TA 100 (0.25 mg/plate) without S9 mix from rat liver according to the plate incorporation assay.; assay type: functional
Outline: (§2)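 Ames plate incorporation assay with Salmonella typhimurium TA98 or TA100, without S9, at 0.25 mg/plate. Revertants per plate were counted on duplicate plates per dose. Quercetin was the standard mutagen.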

[5] = organism: Rattus norvegicus; assay: Mutagenicity evaluated by calculating number of revertants using Salmonella Typhimurium strain TA 98 (0.25 mg/plate) without S9 mix from rat liver; assay type: functional; outline: as §2
[6] = test system: Enterovirus C; assay: The ratio of the poliovirus viral titer of the virus control (reduction factor) to the viral titer in the presence of the maximal non-toxic dose (RF MNTD); assay type: functional
Outline: (§3)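 Poliovirus type 1 Brunhilde 1A/S3 in Vero monolayers. Serial 10-fold virus dilutions adsorbed 1 h at 37 °C, then serial 2-fold compound dilutions were added. Incubated at 37 °C and scored for CPE by light microscopy, with a 3-day readout. Titer reduction is control/treated TCD50/mL. ED99 is the minimum concentration inhibiting 99% of virus. Virus, cell and compound controls were included.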

[7] = test system: Enterovirus C; assay: Minimal dose which produces titer reduction at 10 ug/mL (mD RF10e3); assay type: functional
[8] = test system: Enterovirus C; assay: Minimum drug concentration at which 99% of the polio virus is inhibited; NA= Not active; assay type: functional, organism-based; outline: as §3
[9] = test system: Enterovirus C; assay: Maximal non-toxic dose (MNTD) that shows antiviral activity.; assay type: functional
Outline: (§4)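 End-point titration. Poliovirus type 1 Brunhilde was run in Vero cells at 37 °C with a 3-day read. Rhinovirus 15 was run in human skin fibroblasts at 33 °C with a 7-day read. Monolayers got serial 10-fold virus dilutions and adsorbed 1 h at 37 °C, then serial 2-fold compound dilutions (DMSO stock in maintenance medium). CPE was read by light microscopy. RF = control titer (TCD50/mL) / titer at maximal nontoxic dose.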

[10] = test system: Enterovirus C; assay: Minimum drug concentration at which 99% of the polio virus is inhibited; NA= not active; assay type: functional, organism-based; outline: as §3
[11] = test system: Enterovirus C; assay: Minimum drug concentration at which 99% of the polio virus is inhibited; assay type: functional; outline: as §3
[12] = Therapeutic Index measured as the ratio of CyD50(polio) / ED99(polio) values; assay type: organism-based; settings: enterovirus c; read-out: Therapeutic index 99
Outline: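 TI99 = CyD50/ED99 for poliovirus. ED99 came from end-point titration in Vero cells at 37 °C over 3 days. CyD50 came from Vero cell growth: 10⁶ cells were given serial 2-fold compound dilutions in quadruplicate for 6 days at 37 °C, then trypsinized, counted and reseeded, repeated five times. Generation time was calculated per concentration.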

[13] = organism: Rattus norvegicus; assay: Compound was evaluated for the mutagenicity by calculating number of revertants using Salmonella Typhimurium strain TA 98 (2.5 mg/plate) with S9 mix from rat liver; assay type: functional
Outline: (§5)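 Ames plate incorporation assay with Salmonella typhimurium TA 98 or TA 100, with or without rat liver S9 (20 µL S9 per plate). S9 came from male Wistar rats induced with phenobarbital (0.1% in drinking water) plus β-naphthoflavone (80 mg/kg ip on day 5 in corn oil), fasted 24 h and killed on day 7. Revertants per plate counted on duplicate plates per dose.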

[14] = organism: Rattus norvegicus; assay: Mutagenicity evaluated by calculating number of revertants using Salmonella Typhimurium strain TA 100 (0.25 mg/plate) with S9 mix from rat liver; assay type: functional; outline: as §5
[15] = organism: Rattus norvegicus; assay: Mutagenicity evaluated by calculating number of revertants using Salmonella Typhimurium strain TA 100 (2.5 mg/plate) with S9 mix from rat liver; assay type: functional; outline: as §5
[16] = organism: Rattus norvegicus; assay: Mutagenicity evaluated by calculating number of revertants using Salmonella Typhimurium strain TA 100 (2.5 mg/plate) without S9 mix from rat liver; assay type: functional; outline: as §5
[17] = organism: Rattus norvegicus; assay: Mutagenicity evaluated by calculating number of revertants using Salmonella Typhimurium strain TA 98 (2.5 mg/plate) without S9 mix from rat liver according to the plate incorporation assay.; assay type: functional; outline: as §5
[18] = organism: Rattus norvegicus; assay: Compound was evaluated for the mutagenicity by calculating number of revertants using Salmonella Typhimurium strain TA 98 (0.25 mg/plate) with S9 mix from rat liver; assay type: functional; outline: as §5
[19] = test system: Human rhinovirus sp.; assay: Minimum drug concentration at which 99% of the rhino virus is inhibited.; assay type: functional; outline: as §1
[20] = test system: Human rhinovirus sp.; assay: Antirhinovirus activity against rhinovirus serotype 15 which were grown on Ohio HeLa cells; assay type: functional
[21] = test system: Human rhinovirus sp.; assay: Antirhinovirus activity against rhinovirus serotype 2 which were grown on Ohio HeLa cells; assay type: functional
[22] = test system: Human rhinovirus sp.; assay: Antirhinovirus activity against rhinovirus serotype 29 which were grown on Ohio HeLa cells; assay type: functional
[23] = test system: Human rhinovirus sp.; assay: Antirhinovirus activity against rhinovirus serotype 39 which were grown on Ohio HeLa cells; assay type: functional
[24] = test system: Human rhinovirus sp.; assay: Antirhinovirus activity against rhinovirus serotype 41 which were grown on Ohio HeLa cells; assay type: functional
[25] = test system: Human rhinovirus sp.; assay: Antirhinovirus activity against rhinovirus serotype 63 which were grown on Ohio HeLa cells; assay type: functional
[26] = test system: Human rhinovirus sp.; assay: Antirhinovirus activity against rhinovirus serotype 85 which were grown on Ohio HeLa cells; assay type: functional
[27] = test system: Human rhinovirus sp.; assay: Antirhinovirus activity against rhinovirus serotype 89 which were grown on Ohio HeLa cells; assay type: functional
[28] = test system: Human rhinovirus sp.; assay: Antirhinovirus activity against rhinovirus serotype 9 which were grown on Ohio HeLa cells; assay type: functional
[29] = Therapeutic Index measured as the ratio of CyD50 (rhino) / ED99 (rhino) values.; settings: read-out: Therapeutic index 99
Outline: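 TI99 = CyD50/ED99 for rhinovirus 15. ED99 came from end-point titration in human skin fibroblasts at 33 °C over 7 days. CyD50 came from fibroblast growth: 10⁶ cells were given serial 2-fold compound dilutions in quadruplicate for 6 days at 37 °C, then counted and reseeded, repeated five times. Generation time was calculated per concentration.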

[30] = test system: Human rhinovirus sp.; assay: Antirhinovirus activity against rhinovirus serotype 14 which were grown on Ohio HeLa cells; assay type: functional
[31] = test system: Human rhinovirus sp.; assay: Antirhinovirus activity against rhinovirus serotype 59 which were grown on Ohio HeLa cells; assay type: functional
[32] = test system: Human rhinovirus sp.; assay: Antirhinovirus activity against rhinovirus serotype 70 which were grown on Ohio HeLa cells; assay type: functional
[33] = test system: Enterovirus C; assay: The ratio of the viral titer of the virus control (reduction factor) to the viral titer in the presence of the maximal non-toxic dose (RF MNTD) of the compound; assay type: functional; outline: as §4

Cc1ccc2c(=O)c(OC(C)C)c(-c3ccc(O)cc3)oc2c1
CC50 [1]: 2 µg/mL (≈ 6.44 µM)
ED99 [2]: inactive
CyD50 [3]: 2 µg/mL

O=c1c(O)c(-c2ccc(O)c(O)c2)oc2cc(O)cc(O)c12 [QUERCETIN]
Revertants/plate [4]: 589
Revertants/plate [5]: 1100

COc1cc(-c2oc3cc(O)c(OC)c(O)c3c(=O)c2OC)ccc1O
Reduction factor [6]: 10000
Minimal dose [7]: 1 µg/mL
ED99 [8]: inactive
Max non-toxic dose [9]: 10 µg/mL
CC50 [1]: 1 µg/mL (≈ 2.78 µM)

COc1c(-c2ccc(Cl)cc2)oc2cc(Cl)ccc2c1=O
Reduction factor [6]: 1
ED99 [10]: inactive
Max non-toxic dose [9]: 25 µg/mL
CC50 [1]: 20 µg/mL (≈ 62.3 µM)

COc1c(-c2ccc(Cl)cc2)oc2ccc(Cl)cc2c1=O
Reduction factor [6]: 1
ED99 [10]: inactive
Max non-toxic dose [9]: 25 µg/mL
CC50 [1]: 20 µg/mL (≈ 62.3 µM)

CCOc1c(-c2ccc(O)cc2)oc2cc(C)ccc2c1=O
Reduction factor [6]: 1
ED99 [11]: >25 µg/mL
Max non-toxic dose [9]: 25 µg/mL
CC50 [1]: 25 µg/mL (≈ 84.4 µM)
ED99 [2]: inactive
selectivity ratio [12]: < 1
CyD50 [3]: 25 µg/mL

COc1c(-c2ccc(O)cc2)oc2cc(O)c(C)c(C)c2c1=O
Reduction factor [6]: 1000000
Minimal dose [7]: <2.5 µg/mL
ED99 [11]: 0.1 µg/mL
Max non-toxic dose [9]: >100 µg/mL
CC50 [1]: > 100 µg/mL
Revertants/plate [13]: 9
Revertants/plate [14]: 103
Revertants/plate [4]: 110
Revertants/plate [15]: 94
Revertants/plate [16]: 85
Revertants/plate [5]: 12
Revertants/plate [17]: 10
Revertants/plate [18]: 20
ED99 [19]: 0.5 µg/mL
MIC50 [20]: 0.088 µg/mL (≈ 0.282 µM)
MIC50 [21]: 0.044 µg/mL (≈ 0.141 µM)
MIC50 [22]: 0.078 µg/mL (≈ 0.25 µM)
MIC50 [23]: 0.088 µg/mL (≈ 0.282 µM)
MIC50 [24]: 0.088 µg/mL (≈ 0.282 µM)
MIC50 [25]: 0.074 µg/mL (≈ 0.237 µM)
MIC50 [26]: 0.076 µg/mL (≈ 0.243 µM)
MIC50 [27]: 0.5 µg/mL (≈ 1.6 µM)
MIC50 [28]: 0.156 µg/mL (≈ 0.499 µM)
selectivity ratio [12]: > 1000
selectivity ratio [29]: > 200
MIC50 [30]: 0.072 µg/mL (≈ 0.231 µM)
MIC50 [31]: 0.016 µg/mL (≈ 0.0512 µM)
CyD50 [3]: 100 µg/mL

COc1cc(C)c2c(=O)c(OC)c(-c3ccc(O)cc3)oc2c1
Reduction factor [6]: 100000
Minimal dose [7]: 0.5 µg/mL
ED99 [11]: 1 µg/mL
Max non-toxic dose [9]: 25 µg/mL
CC50 [1]: 50 µg/mL (≈ 160 µM)
ED99 [19]: 25 µg/mL
MIC50 [20]: 0.4 µg/mL (≈ 1.28 µM)
MIC50 [21]: 2.4 µg/mL (≈ 7.68 µM)
MIC50 [22]: 0.175 µg/mL (≈ 0.56 µM)
MIC50 [23]: 12 µg/mL (≈ 38.4 µM)
MIC50 [24]: 0.375 µg/mL (≈ 1.2 µM)
MIC50 [32]: 5 µg/mL (≈ 16 µM)
MIC50 [27]: 0.2 µg/mL (≈ 0.64 µM)
MIC50 [28]: 0.2 µg/mL (≈ 0.64 µM)
selectivity ratio [12]: 50
selectivity ratio [29]: 2
MIC50 [30]: 10.8 µg/mL (≈ 34.6 µM)
MIC50 [31]: 3 µg/mL (≈ 9.61 µM)
CyD50 [3]: 50 µg/mL

N=C(N)N [GUANIDINE]
MIC50 [20]: 438 µg/mL (≈ 7410 µM)
MIC50 [21]: > 64 µg/mL
MIC50 [22]: > 64 µg/mL
MIC50 [23]: 109 µg/mL (≈ 1850 µM)
MIC50 [24]: 1000 µg/mL (≈ 16900 µM)
MIC50 [25]: 500 µg/mL (≈ 8460 µM)
MIC50 [32]: 6 µg/mL (≈ 102 µM)
MIC50 [26]: 750 µg/mL (≈ 12700 µM)
MIC50 [27]: 1000 µg/mL (≈ 16900 µM)
MIC50 [28]: 375 µg/mL (≈ 6350 µM)
MIC50 [30]: 7 µg/mL (≈ 118 µM)
MIC50 [31]: 350 µg/mL (≈ 5920 µM)

COc1ccc(-c2oc3c(OC)cccc3c(=O)c2OC)cc1
Reduction factor [6]: 1
ED99 [8]: inactive
Max non-toxic dose [9]: 100 µg/mL
CC50 [1]: > 200 µg/mL

COc1c(-c2ccc(O)cc2)oc2ccc([N+](=O)[O-])cc2c1=O
ED99 [8]: inactive
Max non-toxic dose [9]: 50 µg/mL
CC50 [1]: > 0.1 µg/mL

COc1c(-c2ccc(O)cc2)oc2ccc(N)cc2c1=O
Minimal dose [7]: 10 µg/mL
ED99 [11]: 5 µg/mL
Max non-toxic dose [9]: 10 µg/mL
Reduction factor [33]: 10000
CC50 [1]: 10 µg/mL (≈ 35.3 µM)
selectivity ratio [12]: 2
